Measured values: ChEMBL document CHEMBL1649438, “Activities of ceftobiprole and other cephalosporins against extracellular and intracellular (THP-1 macrophages and keratinocytes) forms of methicillin-susceptible and methicillin-resistant Staphylococcus aureus” (Antimicrob Agents Chemother, 2009)
pIC50: −log10 of the molar value. In brackets after ≈: the same amount, converted by molar mass.

Experiments:
Staphylococcus aureus [1] = test: Antimicrobial activity against hospital-acquired vancomycin-resistant Staphylococcus aureus VRS1 infected in human THP-1 cells assessed as change in bacterial count after 24 hrs; format: functional, cell-based; conditions: VRS1, THP-1, 24 h
Method in brief: (§1)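 THP-1 macrophages infected as described previously, with a postphagocytosis inoculum of 1.5 × 10⁶ to 3.0 × 10⁶ CFU/mg cell protein. Cells were exposed 24 h to increasing extracellular antibiotic concentrations. Response is the change in log10 CFU/mg protein from the inoculum (n = 3), fitted to a Hill function. E0 and Emax were extrapolated to infinitely low and high concentrations. EC50 and static concentration (graphical interpolation) are expressed as multiples of the broth MIC at pH 5.5 or 7.4.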

Staphylococcus aureus [2] = test: Antimicrobial activity against Panton-valentine leucocidin-positive community-acquired methicillin-resistant Staphylococcus aureus N4090440 infected in human THP-1 cells assessed as change in bacterial count after 24 hrs; format: functional, organism-based; conditions: N4090440, THP-1, 24 h
Method in brief: (§2)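 THP-1 human macrophages infected with S. aureus (postphagocytosis inoculum 1.5 × 10^6 to 3.0 × 10^6 CFU/mg cell protein), then incubated 24 h with increasing extracellular antibiotic concentrations. Change in log10 CFU/mg cell protein from the postphagocytosis inoculum, n = 3. Hill function fitted on log-transformed data. Low-concentration value (E0) and high-concentration value (Emax) are extrapolated. Where a pH is given, concentrations are expressed as multiples of the broth MIC at that pH.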

Staphylococcus aureus [3] = test: Antimicrobial activity against Panton-valentine leucocidin-positive community-acquired methicillin-resistant Staphylococcus aureus STA 228 infected in human THP-1 cells assessed as change in bacterial count after 24 hrs at pH 5.5; format: functional, organism-based; conditions: STA 228, THP-1, 24 h; method in brief: as §2
Staphylococcus aureus [4] = test: Bacteriostatic activity against hospital-acquired vancomycin-intermediate Staphylococcus aureus NRS126 infected in human THP-1 cells assessed as change in bacterial count after 24 hrs at pH 5.5; format: functional
Staphylococcus aureus [5] = test: Antimicrobial activity against Panton-valentine leucocidin-positive community-acquired methicillin-resistant Staphylococcus aureus NRS192 infected in human THP-1 cells assessed as bacterial count per mg of cell protein at high extracellular compound concentration after 24 hrs at pH 5.5; format: functional; method in brief: as §2
Staphylococcus aureus [6] = test: Antimicrobial activity against methicillin-susceptible Staphylococcus aureus NRS52 infected in human THP-1 cells assessed as change in bacterial count after 24 hrs at pH 5.5; format: functional, organism-based; conditions: NRS52, THP-1, 24 h; method in brief: as §1
Staphylococcus aureus [7] = test: Antimicrobial activity against Panton-valentine leucocidin-positive community-acquired methicillin-resistant Staphylococcus aureus isolate MEH2225605 infected in human THP-1 cells assessed as change in bacterial count after 24 hrs at pH 7.4; format: functional, organism-based; conditions: isolate MEH2225605, THP-1, 24 h; method in brief: as §2
Staphylococcus aureus [8] = test: Antimicrobial activity against methicillin-susceptible Staphylococcus aureus ATCC 25923 infected in human keratinocytes assessed as bacterial count per mg of cell protein at low extracellular compound concentration after 24 hrs; format: functional
Method in brief: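 Primary human skin keratinocytes were grown in defined keratinocyte serum-free medium and infected with S. aureus to 1.5 × 10^6 to 3.0 × 10^6 CFU/mg cell protein. Cells were exposed 24 h to increasing extracellular concentrations. Response was the log10 CFU change from the postphagocytosis inoculum, fitted by a Hill equation with slope 1. Cs is the concentration giving CFU equal to the original inoculum, found by graphical interpolation.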

MecA [9] = target: T1, MecA (Staphylococcus aureus, UniProt Q7DHH4); test: Binding affinity to Staphylococcus aureus ATCC […] PBP2a by Western blotting at pH 5.5 in presence of 100 uM Bocillin FL
T1 sequence (Q7DHH4 whole entry): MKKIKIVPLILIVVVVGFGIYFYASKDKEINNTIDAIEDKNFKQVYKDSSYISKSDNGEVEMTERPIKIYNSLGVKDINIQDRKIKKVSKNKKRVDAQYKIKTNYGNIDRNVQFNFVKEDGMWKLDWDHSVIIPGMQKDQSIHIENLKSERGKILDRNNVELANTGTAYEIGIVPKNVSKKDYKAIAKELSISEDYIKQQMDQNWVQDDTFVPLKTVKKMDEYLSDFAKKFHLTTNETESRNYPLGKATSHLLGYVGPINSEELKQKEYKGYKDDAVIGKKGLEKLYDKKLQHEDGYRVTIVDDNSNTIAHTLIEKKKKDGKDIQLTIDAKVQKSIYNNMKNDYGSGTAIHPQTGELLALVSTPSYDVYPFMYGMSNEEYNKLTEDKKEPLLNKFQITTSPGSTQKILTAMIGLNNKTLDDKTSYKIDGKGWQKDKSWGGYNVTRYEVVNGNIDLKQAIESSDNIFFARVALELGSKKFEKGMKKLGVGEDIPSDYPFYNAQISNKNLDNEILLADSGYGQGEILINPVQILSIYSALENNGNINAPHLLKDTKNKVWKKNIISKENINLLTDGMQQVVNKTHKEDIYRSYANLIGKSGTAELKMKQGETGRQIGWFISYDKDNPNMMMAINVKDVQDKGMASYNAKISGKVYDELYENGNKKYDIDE
Method in brief: (§3)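 Soluble truncated PBP 2a (ΔM1-Y23) was expressed in E. coli Rosetta 2(DE3) and purified. It was preincubated 25 min at 37°C with increasing cephalosporin concentrations, then 100 μM Bocillin FL was added for 25 min at 37°C at pH 5.5 or 7.4. Samples were run on SDS-PAGE and blotted with anti-bodipy antibody plus HRP secondary. Bands were detected by chemiluminescence and quantified by densitometry.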

MecA [10] = target: T1, MecA; test: Binding affinity to Staphylococcus aureus ATCC […] PBP2a by Western blotting at pH 7.4 in presence of 100 uM Bocillin FL; method in brief: as §3
Staphylococcus aureus [11] = test: Antimicrobial activity against methicillin-susceptible Staphylococcus aureus […] infected in human THP-1 cells assessed as bacterial count per mg of cell protein at high extracellular compound concentration after 24 hrs; format: functional
Method in brief: (§4)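 Human THP-1 macrophage-like cells were infected with S. aureus to a postphagocytosis inoculum of 1.5 × 10^6 to 3.0 × 10^6 CFU/mg cell protein. Cells were then exposed 24 h to increasing extracellular antibiotic concentrations. Response was the log10 CFU change per mg protein from the postphagocytosis inoculum, n = 3. A Hill function was fitted on log-transformed axes. E0 and Emax were extrapolated to infinitely low and high concentrations. Cs was read by graphical interpolation. Concentrations were expressed as multiples of the broth MIC at pH 5.5 or pH 7.4.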

Staphylococcus aureus [12] = test: Antimicrobial activity against methicillin-susceptible Staphylococcus aureus […] infected in human THP-1 cells assessed as change in bacterial count after 24 hrs; format: functional, organism-based; conditions: THP-1, 24 h; method in brief: as §1
Staphylococcus aureus [13] = test: Antimicrobial activity against methicillin-susceptible Staphylococcus aureus ATCC 11632 infected in human THP-1 cells assessed as bacterial count per mg of cell protein at high extracellular compound concentration after 24 hrs; format: functional; method in brief: as §1
Staphylococcus aureus [14] = test: Antimicrobial activity against hospital-acquired methicillin-resistant Staphylococcus aureus ATCC 33591 infected in human THP-1 cells assessed as change in bacterial count after 24 hrs; format: functional, organism-based; conditions: ATCC 33591, THP-1, 24 h; method in brief: as §1
Staphylococcus aureus [15] = test: Antimicrobial activity against hospital-acquired vancomycin-intermediate Staphylococcus aureus NRS18 infected in human THP-1 cells assessed as bacterial count per mg of cell protein at high extracellular compound concentration after 24 hrs; format: functional; method in brief: as §4

## Nc1nc(/C(=N/O)C(=O)N[C@@H]2C(=O)N3C(C(=O)O)=C(/C=C4\CCN([C@@H]5CCNC5)C4=O)CS[C@H]23)ns1 [CEFTOBIPROLE]
Staphylococcus aureus [1]
  EC50: 0.25 µg/mL (≈ 0.468 µM)
Staphylococcus aureus [2]
  EC50: 0.08 µg/mL (≈ 0.15 µM)
Staphylococcus aureus [3]
  EC50: 0.54 × MIC
Staphylococcus aureus [4]
  Activity: 1.97 multiples of MIC
Staphylococcus aureus [5]
  log10cfu: -1.02
Staphylococcus aureus [6]
  EC50: 0.41 × MIC
Staphylococcus aureus [7]
  EC50: 0.33 ×MIC
Staphylococcus aureus [8]
  log10cfu: 2.48
MecA [9]
  pIC50: 5.72
MecA [10]
  pIC50: 5.10
Staphylococcus aureus [11]
  log10cfu: -1.15
Staphylococcus aureus [12]
  EC50: 0.07 µg/mL (≈ 0.131 µM)
Staphylococcus aureus [13]
  log10cfu: -0.95
Staphylococcus aureus [14]
  EC50: 0.27 µg/mL (≈ 0.505 µM)
Staphylococcus aureus [15]
  log10cfu: -1.34
